# From PubChem BioAssay
# For some of these results: Potency and affinity values are given separately. Activity calls are given as the source filed them.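 How the source made its calls, unless noted: active means GFP response above 150% of the DMSO level; inconclusive means fewer than 70 events counted for a yeast strain; inactive means the rest.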
# Tests used:
# [1] = target: Cell division control protein 42 homolog (Homo sapiens) (UniProt P60953); assay: inhibition of fluorescent GTP binding to constitutively active Cdc42 – biochemical, multiplex bead flow cytometry, Bodipy-FL-GTP, dose response (AID 1333;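 active means fitted half-maximal concentration within the tested dose range, moderate curve steepness, a statistically real signal drop, and little compound fluorescence or tag-binding interference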)
# Sequence of Cell division control protein 42 homolog (Homo sapiens) (P60953 whole entry, looked up): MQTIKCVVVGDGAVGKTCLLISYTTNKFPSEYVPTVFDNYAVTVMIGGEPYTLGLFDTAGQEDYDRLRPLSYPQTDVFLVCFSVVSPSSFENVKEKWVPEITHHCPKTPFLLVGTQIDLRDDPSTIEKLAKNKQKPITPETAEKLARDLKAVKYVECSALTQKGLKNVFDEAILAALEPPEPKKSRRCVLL
# [2] = target: Cell division control protein 42 homolog (Homo sapiens) (UniProt P60953); assay: inhibition of fluorescent GTP binding to wildtype Cdc42 – biochemical, multiplex bead flow cytometry, Bodipy-FL-GTP, dose response (AID 1334;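 active means fitted half-maximal concentration within the tested range, moderate curve steepness, significant signal drop, and little compound fluorescence or bead-linkage interference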); conditions: bead-based flow cytometry, Bodipy-FL-GTP binding to GST-Cdc42; at 100 µM (top of the series)
# [3] = tested on: Ras-related protein Rab-7a (dog), GTP binding; assay: blockers of fluorescent GTP binding to Rab7 – biochemical, wildtype, multiplex bead flow cytometry, dose response (AID 1336; call rule not given here)
# [4] = target: Ras-related C3 botulinum toxin substrate 1 (Homo sapiens) (UniProt P63000); assay: inhibition of wildtype Rac1 nucleotide loading – biochemical, multiplex bead flow cytometry, dose response (AID 1340;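 active means dose curve with midpoint inside tested range, moderate steepness, plateau gap beyond fit error, low compound glow and bead-link interference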); conditions: GST-Rac1 beads, Bodipy-FL-GTP binding; at 100 µM (top of the series)
# [5] = target: GTPase HRas (Homo sapiens) (UniProt P01112); assay: blockade of GTP loading onto mutant Ras – biochemical, activated mutant, multiplex bead flow cytometry, dose response (AID 1341;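 active means dose-response curve with midpoint inside the tested range, moderate steepness, significant amplitude and little compound fluorescence or bead-attachment interference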;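 further: GST-tagged constitutively activated Ras mutant immobilized on beads and multiplexed with other GTPases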)
# [6] = hit retest on RPL19A-GFP reporter strain – cell-based, S. cerevisiae, flow cytometry, cherry picks, mother/daughter gates, confirmation (AID 2270;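 active means GFP response below 50% of the DMSO control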); conditions: 3 h, at 10 µM, stronger effect = lower value, 100 = same GFP as DMSO wells
# [7] = yeast TOR pathway reporter LAP4-GFP change – cell-based, cherry picks, flow cytometry, mother/daughter gates, confirmation (AID 2271;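 active means GFP response above 150% of the DMSO control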;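 further: ratio of sample to DMSO plate mean so 100% equals DMSO level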); conditions: S. cerevisiae LAP4-GFP strain, 3 h, at 10 µM, stronger effect = higher value
# Summary of the method: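 System: GFP-fusion yeast strain; Incubation: compound exposure 3 h at 30 °C, end-over-end rotation; Measured by: GFP by flow cytometry; Read-out: median GFP fluorescence as percent of plate-mean DMSO wells; Medium: synthetic complete (SC) yeast growth medium; Compound: single test-compound dose, 10 µM final; Benchmarks: DMSO-only negative wells, rapamycin 400 ng/mL positive wells.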
# [8] = TOR pathway reporter MEP2-GFP, retest of hits – S. cerevisiae, flow cytometry GFP, cherry picks, confirmation (AID 2272;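 active means GFP response above 150% of the DMSO control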;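 further: ratio of well signal to plate DMSO mean so 100% equals DMSO level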); conditions: S. cerevisiae MEP2-GFP strain, 3 h, at 10 µM, stronger effect = higher value
# [9] = yeast AGP1-GFP fluorescence change, single-dose – cell-based, flow cytometry, S. cerevisiae, cherry picks, confirmation (AID 2273);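 further: median GFP channel fluorescence over the whole cell population gate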; conditions: S. cerevisiae AGP1-GFP strain, 3 h, at 10 µM
# [10] = TOR pathway CIT2 reporter hit retest – S. cerevisiae, GFP fusion, cherry picks, mother/daughter gates, confirmation (AID 2274); conditions: S. cerevisiae CIT2-GFP strain, flow cytometry, 3 h, at 10 µM, stronger effect = higher value
# [11] = measured here: daughter cell gate
# [12] = measured here: mother cell gate
# [13] = measured here: daughter cell gate response
# [14] = measured here: mother cell gate response
smiles,measurement,setting,value
O=c1[nH]c(=S)[nH]c(O)c1N=Nc1ccc(S(=O)(=O)N2CCc3ccccc32)cc1,outcome,[1],inactive
same,"fluorescence, percent of control (lower = inhibition)",[2],44.9%
same,outcome,[3],inactive
same,"GTP binding signal, raw median fluorescence (lower = inhibition) (MCF (arbitrary fluorescence units))",[4],312
same,outcome,[5],inactive
CCOCCCn1c(N)c(C(=O)Nc2sc3c(c2C(=O)OC)CCCC3)c2nc3ccccc3nc21,outcome,[1],inactive
same,"fluorescence, percent of control (lower = inhibition)",[2],64.4%
same,outcome,[3],inactive
same,"GTP binding signal, raw median fluorescence (lower = inhibition) (MCF (arbitrary fluorescence units))",[4],127
same,outcome,[5],inactive
O=c1[nH]c(=S)[nH]c(O)c1N=Nc1cc2c(cc1[N+](=O)[O-])OCO2,outcome,[1],inactive
same,"fluorescence, percent of control (lower = inhibition)",[2],24.3%
same,outcome,[3],inactive
same,"GTP binding signal, raw median fluorescence (lower = inhibition) (MCF (arbitrary fluorescence units))",[4],211
same,outcome,[5],inactive
CN(C)c1ccc(/C=C/C=C2/C(=O)NC(=O)N(c3ccccc3)C2=O)cc1,outcome,[1],inactive
same,"fluorescence, percent of control (lower = inhibition)",[2],23.6%
same,outcome,[3],inactive
same,"GTP binding signal, raw median fluorescence (lower = inhibition) (MCF (arbitrary fluorescence units))",[4],155
same,outcome,[5],inactive
CCCCN1C(=O)/C(=C\c2ccco2)C(=O)N(CCc2ccccc2)C1=O,outcome,[1],inactive
same,"fluorescence, percent of control (lower = inhibition)",[2],77.8%
same,outcome,[3],inactive
same,"GTP binding signal, raw median fluorescence (lower = inhibition) (MCF (arbitrary fluorescence units))",[4],129
same,outcome,[5],inactive
C#C[C@]1(O)CC[C@H]2[C@@H]3CCC4=CC(=O)CC[C@]4(C)[C@H]3CC[C@@]21C,GFP response vs DMSO,[6],97% (inactive)
same,GFP response vs DMSO,[6]; [11],95.9%
same,GFP response vs DMSO,[6]; [12],95.6%
same,GFP response relative to DMSO,[7],103% (inactive)
same,GFP response relative to DMSO,[7]; [13],102%
same,GFP response relative to DMSO,[7]; [14],101%
same,GFP response vs DMSO,[8],107% (inactive)
same,"GFP response, % of DMSO",[9],95.4% (inactive)
same,"GFP response, % of DMSO",[10],95.5% (inactive)
same,"GFP response, % of DMSO",[10]; [11],97.2%
same,"GFP response, % of DMSO",[10]; [12],92.6%
O=C1C(=O)c2ccccc2-c2ccccc21,GFP response vs DMSO,[6],122% (inactive)
same,GFP response vs DMSO,[6]; [11],106%
same,GFP response vs DMSO,[6]; [12],116%
same,GFP response relative to DMSO,[7],171% (active)
same,GFP response relative to DMSO,[7]; [13],143%
same,GFP response relative to DMSO,[7]; [14],169%
same,GFP response vs DMSO,[8],117% (inactive)
same,"GFP response, % of DMSO",[9],126% (inactive)
same,"GFP response, % of DMSO",[10],88.7% (inactive)
same,"GFP response, % of DMSO",[10]; [11],89.9%
same,"GFP response, % of DMSO",[10]; [12],82.6%
C[C@]12CC[C@@H](O)C[C@@H]1CC[C@@H]1[C@@H]2CC[C@]2(C)[C@@H](O)CC[C@@H]12,GFP response vs DMSO,[6],92.2% (inactive)
same,GFP response vs DMSO,[6]; [11],87.3%
same,GFP response vs DMSO,[6]; [12],94.1%
same,GFP response relative to DMSO,[7],112% (inactive)
same,GFP response relative to DMSO,[7]; [13],107%
same,GFP response relative to DMSO,[7]; [14],119%
same,GFP response vs DMSO,[8],89.9% (inactive)
same,"GFP response, % of DMSO",[9],90% (inactive)
same,"GFP response, % of DMSO",[10],85.5% (inactive)
same,"GFP response, % of DMSO",[10]; [11],86.2%
same,"GFP response, % of DMSO",[10]; [12],87.8%
